Measurements as given in ChEMBL document CHEMBL4261585, “Synthesis of 1,2,3-triazole linked 4(3H)-Quinazolinones as potent antibacterial agents against multidrug-resistant Staphylococcus aureus” (Eur J Med Chem, 2018).
Values after ≈ are worked out from the molar mass of the structure shown. Where a SMILES comes first, the peptide text is derived from it. Bridges are numbered along the chain shown (N, C = ends). [ ]: non-standard residue; d: D form. Dab = NCC[C@H](N)C(=O)O

Key:
Type in all cases: functional
Mycobacteroides chelonae = test: Antimycobacterial activity against Mycobacterium chelonae by pesto blue-dye based broth microdilution assay
Klebsiella pneumoniae = test: Antibacterial activity against Klebsiella pneumoniae ATCC BAA-1705 after 16 to 18 hrs by CLSI method
Summary of the method: (§1)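 Broth microdilution MIC per CLSI. A single colony from Mueller-Hinton agar is grown overnight in cation-supplemented Mueller-Hinton broth (37 °C, shaking, 18–24 h). Incubation is 37 °C for 16–18 h. MIC is the lowest concentration with no visible growth. Three independent runs, each in duplicate.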

[1] = system: Mycobacterium tuberculosis; test: Antimycobacterial activity against Mycobacterium tuberculosis H37Rv ATCC 27294 after 7 days by pesto blue-dye based broth microdilution assay; details: H37Rv ATCC 27294, 168 h
Summary of the method: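 Broth microdilution in Middlebrook 7H9 with 10% ADC-Tween-80 (0.2% glycerol, 0.05% Tween-80). Compound is added from 10 mg/mL DMSO stocks as two-fold dilutions, 64–0.5 mg/L. Plates are incubated 7 days at 37 °C and read with PrestoBlue resazurin dye. MIC is the lowest concentration inhibiting visible growth, three replicates in duplicate.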

[2] = system: Mycobacteroides abscessus; test: Antimycobacterial activity against Mycobacterium abscessus by pesto blue-dye based broth microdilution assay
Pseudomonas aeruginosa = test: Antibacterial activity against Pseudomonas aeruginosa ATCC 27853 after 16 to 18 hrs by CLSI method; summary of the method: as §1
Staphylococcus aureus = test: Antibacterial activity against Staphylococcus aureus ATCC 29213 after 16 to 18 hrs by CLSI method; summary of the method: as §1
Acinetobacter baumannii = test: Antibacterial activity against Acinetobacter baumannii BAA-1605 after 16 to 18 hrs by CLSI method; summary of the method: as §1
[3] = system: Mycolicibacterium fortuitum; test: Antimycobacterial activity against Mycobacterium fortuitum by pesto blue-dye based broth microdilution assay
Escherichia coli = test: Antibacterial activity against Escherichia coli ATCC 25922 after 16 to 18 hrs by CLSI method; summary of the method: as §1

| Compound | MIC (Mycobacteroides chelonae) | MIC (Klebsiella pneumoniae) | MIC [1] | MIC [2] | MIC (Pseudomonas aeruginosa) | MIC (Staphylococcus aureus) | MIC (Acinetobacter baumannii) | MIC [3] | MIC (Escherichia coli) |
| --- | --- | --- | --- | --- | --- | --- | --- | --- | --- |
| N#Cc1ccc(/C=C/c2nc3ccccc3c(=O)n2-c2cccc(-n3cc(-c4ccccc4)nn3)c2)cc1 | > 64 µg/mL | > 64 µg/mL | > 64 µg/mL | > 64 µg/mL | > 64 µg/mL | > 64 µg/mL | > 64 µg/mL | > 64 µg/mL | > 64 µg/mL |
| Cc1cccc(-n2cc(COc3cccc(-n4c(C)nc5ccccc5c4=O)c3)nn2)c1 | > 64 µg/mL | > 64 µg/mL | > 64 µg/mL | > 64 µg/mL | > 64 µg/mL | > 64 µg/mL | > 64 µg/mL | > 64 µg/mL | > 64 µg/mL |
| O=c1c2ccccc2nc(/C=C/c2ccc(Cl)cc2)n1-c1cccc(OCc2cn(-c3cccc(F)c3)nn2)c1 | > 64 µg/mL | > 64 µg/mL | > 64 µg/mL | > 64 µg/mL | > 64 µg/mL | 4 µg/mL (≈ 7.27 µM) | > 64 µg/mL | > 64 µg/mL | > 64 µg/mL |
| COc1cc(-n2cc(COc3cccc(-n4c(C)nc5ccccc5c4=O)c3)nn2)cc(OC)c1OC | > 64 µg/mL | > 64 µg/mL | > 64 µg/mL | > 64 µg/mL | > 64 µg/mL | > 64 µg/mL | > 64 µg/mL | > 64 µg/mL | > 64 µg/mL |
| COc1ccc(-n2cc(COc3cccc(-n4c(/C=C/c5ccc(C#N)cc5)nc5ccccc5c4=O)c3)nn2)cc1 | > 64 µg/mL | > 64 µg/mL | > 64 µg/mL | > 64 µg/mL | > 64 µg/mL | 4 µg/mL (≈ 7.24 µM) | > 64 µg/mL | > 64 µg/mL | > 64 µg/mL |
| Cc1nc2ccccc2c(=O)n1-c1cccc(OCc2cn(-c3cccc(C(=O)O)c3)nn2)c1 | > 64 µg/mL | > 64 µg/mL | > 64 µg/mL | > 64 µg/mL | > 64 µg/mL | > 64 µg/mL | > 64 µg/mL | > 64 µg/mL | > 64 µg/mL |
| Cc1ccc(C)c(OCc2cn(-c3cccc(-n4c(C)nc5ccccc5c4=O)c3)nn2)c1 | > 64 µg/mL | > 64 µg/mL | > 64 µg/mL | > 64 µg/mL | > 64 µg/mL | > 64 µg/mL | > 64 µg/mL | > 64 µg/mL | > 64 µg/mL |
| N#Cc1ccc(/C=C/c2nc3ccccc3c(=O)n2-c2cccc(OCc3cn(-c4cccc(F)c4)nn3)c2)cc1 | > 64 µg/mL | > 64 µg/mL | > 64 µg/mL | > 64 µg/mL | > 64 µg/mL | 0.5 µg/mL (≈ 0.925 µM) | > 64 µg/mL | > 64 µg/mL | > 64 µg/mL |
| Cc1cccc2c(=O)n(-c3cccc(OCc4cn(-c5cccc(Cl)c5)nn4)c3)c(/C=C/c3ccc(C#N)cc3)nc12 | > 64 µg/mL | > 64 µg/mL | > 64 µg/mL | > 64 µg/mL | > 64 µg/mL | > 64 µg/mL | > 64 µg/mL | > 64 µg/mL | > 64 µg/mL |
| Cc1ccc(-n2cc(COc3cccc(-n4c(C)nc5ccccc5c4=O)c3)nn2)cc1[N+](=O)[O-] | > 64 µg/mL | > 64 µg/mL | > 64 µg/mL | > 64 µg/mL | > 64 µg/mL | > 64 µg/mL | > 64 µg/mL | > 64 µg/mL | > 64 µg/mL |
| Cc1nc2ccccc2c(=O)n1-c1cccc(-n2cc(-c3ccccc3)nn2)c1 | > 64 µg/mL | > 64 µg/mL | > 64 µg/mL | > 64 µg/mL | > 64 µg/mL | > 64 µg/mL | > 64 µg/mL | > 64 µg/mL | > 64 µg/mL |
| Cc1nc2ccccc2c(=O)n1-c1cccc(OCc2cn(-c3cccc(Cl)c3)nn2)c1 | > 64 µg/mL | > 64 µg/mL | > 64 µg/mL | > 64 µg/mL | > 64 µg/mL | > 64 µg/mL | > 64 µg/mL | > 64 µg/mL | > 64 µg/mL |
| CCC(C)(C)c1ccc(OCc2cn(-c3cccc(-n4c(/C=C/c5ccc(C#N)cc5)nc5ccccc5c4=O)c3)nn2)cc1 | > 64 µg/mL | > 64 µg/mL |  | > 64 µg/mL | > 64 µg/mL | > 64 µg/mL | > 64 µg/mL | > 64 µg/mL | > 64 µg/mL |
| NNC(=O)c1ccncc1 [ISONIAZID] |  |  | 0.03 µg/mL (≈ 0.219 µM) |  |  |  |  |  |  |
| CC(C)C[C@@H]1NC(=O)[C@@H](Cc2ccccc2)NC(=O)[C@H](CCN)NC(=O)[C@@H](NC(=O)[C@H](CCN)NC(=O)[C@@H](N)[C@@H](C)O)CCNC(=O)[C@H]([C@@H](C)O)NC(=O)[C@H](CCN)NC(=O)[C@H](CCN)NC1=O [POLYMYXIN B NONAPEPTIDE] (H-T[Dab][Dab][Dab][dF]L[Dab][Dab]T; lactam 3-C) |  |  |  |  |  |  | > 128 µg/mL |  | > 128 µg/mL |
